For data set [1], the system named is Mus musculus. Description: In vivo partial agonist activity at 5HT1A receptor in CD-1 mouse assessed as change in body temperature at 10 mg/kg, ip measured after 30 mins (reference value: -0.1 degC). The data set is classed as functional, organism-based. Put shortly: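 Male CD-1 mice, 7-9 per dose, dosed i.p. Rectal temperature was recorded at 30, 60, 90 and 120 min. Results are the change from basal temperature taken at the start of the experiment.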

The test system of data set [2] is Mus musculus. Briefly: In vivo partial agonist activity at 5HT1A receptor in CD-1 mouse assessed as change in body temperature at 5 mg/kg, ip measured after 90 mins (reference value: -0.1 degC). The data set is classed as functional, organism-based. A digest of the protocol:
(§1)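 Male CD-1 mice, 7-9 per dose, compound suspended in 1% aqueous Tween 80 and given i.p. at 10 ml/kg. Rectal temperature was taken by thermometer 30, 60, 90 and 120 min after dosing. Change (Δt) is expressed against basal temperature measured at the start. Mean ± SEM, one-way ANOVA with Bonferroni test.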

The test system of data set [3] is Mus musculus. Briefly: In vivo partial agonist activity at 5HT1A receptor in CD-1 mouse assessed as change in body temperature at 10 mg/kg, ip administered 15 mins after 5HT1A receptor antagonist WAY100635 injection measured after 30 mins (reference value: -0.1 degC). The format is functional, organism-based. A digest of the protocol:
(§2)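 Male CD-1 mice, 7-9 per dose. WAY 100635 (0.3 mg/kg) was given 15 min before the compound i.p. Rectal temperature was recorded 30 and 60 min after the compound, as the change from basal temperature.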

Data set [4] relates to Mus musculus. Briefly: In vivo partial agonist activity at 5HT1A receptor in CD-1 mouse assessed as change in body temperature at 5 mg/kg, ip measured after 60 mins (reference value: -0.1 degC). The data set is classed as functional, organism-based. Put shortly: as §1
The test system of data set [5] is Mus musculus. Briefly: Toxicity in ip dosed CD-1 mouse assessed as minimum dose required for induction of catalepsy by bar test. The data set is classed as organism-based. The conditions noted are these: in vivo. Put shortly: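 Male CD-1 mice, 10 per group, given compound i.p. (1% Tween 80 suspension). Forelimbs were placed on a horizontal rod 4 cm high at 30, 60 and 120 min. Catalepsy was scored up to 3 (≥60 s on bar). Minimum cataleptogenic dose is the lowest dose giving a mean score ≥1 at any of those times.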

The subject of data set [6] is Mus musculus. Briefly: Toxicity in Swiss albino mouse assessed as stimulation of spontaneous locomotor activity at 2.5 to 5 mg/kg, ip measured during 2-6 mins session. As to conditions: in vivo. The format is organism-based. A digest of the protocol: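 Male Swiss albino mice, 8-10 per dose, received compound i.p. 60 min before testing. Each mouse was placed individually in a cage on an infrared activity monitor. Channel crossings (ambulation) were counted from 2 to 6 min, matching the forced swim test observation window.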

Data set [7] has as its system Mus musculus. Briefly: Antipsychotic activity in CD-1 mouse assessed as inhibition of D-amphetamine-induced hyperlocomotor activity at 0.156 to 0.625 mg/kg, ip. The data set is classed as functional, organism-based. Put shortly: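 Male CD-1 mice, 8-10 per dose. d-Amphetamine was given s.c. 30 min pretest; test compound i.p. 60 min pretest in 1% Tween 80. After 30 min habituation in the activity monitor, ambulation crossings were counted for 1 h, recorded every 5 min.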

Data set [8] has as its system Mus musculus. Description: In vivo partial agonist activity at 5HT1A receptor in CD-1 mouse assessed as change in body temperature at 10 mg/kg, ip measured after 90 mins (reference value: -0.1 degC). The format is functional, organism-based. A digest of the protocol:
as §1

The test system of data set [9] is Mus musculus. Briefly: In vivo partial agonist activity at 5HT1A receptor in CD-1 mouse assessed as change in body temperature at 10 mg/kg, ip administered 15 mins after 5HT1A receptor antagonist WAY100635 injection measured after 60 mins (reference value: -0.1 degC). The data set is classed as functional, organism-based. Put shortly:
as §2

For data set [10], the system named is Mus musculus. Briefly: In vivo partial agonist activity at 5HT1A receptor in CD-1 mouse assessed as change in body temperature at 5 mg/kg, ip measured after 120 mins (reference value: -0.1 degC). The format is functional, organism-based. A digest of the protocol: as §1

The structures appear in SMILES notation. Active and inactive are the calls of the source. The calls are words filed in the database; no cut-off is given here.

For `COc1ccccc1N1CCN(CCCCN2C(=O)NC3(CCCc4ccccc43)C2=O)CC1` (stereo not given), the deltaT was -1.9 °C in data set [1]; -0.7 °C in data set [2]; -1.1 °C in data set [3]; -0.7 °C in [4]; -1.3 °C in [8]; -1 °C in data set [9]. Besides, the deltaT in data set [10] is -0.6 °C. Moreover, the results for the Activity in [5] and in data set [6] were 30 mg/kg and “Non-toxic”, respectively. Besides, in [7], the inhibition result is “Active”.

These data come from ChEMBL document CHEMBL3588770, “Novel spirohydantoin derivative as a potent multireceptor-active antipsychotic and antidepressant agent” (Bioorg Med Chem, 2015).
